Screening data as filed in PubChem.
In the library only some 3.7% were active in any assay of this set; here they are far more common.
KCNK3 block = human KCNK3 channel inhibition, primary screen | CHO-KCNK3 thallium flux, FluxOR fluorescence; active compounds read low | B-score at 10 µM | actives 0.84% (n = 340,000) | O14649;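 active = B-score under library mean minus 4 SD, starting fluorescence ratio at most library mean plus 5 SD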;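 also: more negative B-score means stronger inhibition of thallium flux through KCNK3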
KCNK9 block = human KCNK9 channel inhibition; Q9NPC2; B-score at 10 µM; actives 1.2% (n = 310,000); AID 488922; HEK293 KCNK9, FluxOR thallium flux fluorescence; active compounds read low;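 active = ratio B-score over 3 SD below the library mean, with starting fluorescence within 5 SD of its mean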;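 also: negative B-score means less thallium flux so channel inhibition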
KCNQ1 act = human KCNQ1 channel potentiation or activation. P51787. CHO-K1 KCNQ1, thallium flux FluxOR fluorescence; active compounds read high. B-score at 10 µM. actives 0.35% (n = 310,000);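 active = fluorescence ratio B-score, a plate-corrected score, at least three library SD, with initial intensity B-score within 5 SD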
Target sequence (P51787 whole entry, looked up): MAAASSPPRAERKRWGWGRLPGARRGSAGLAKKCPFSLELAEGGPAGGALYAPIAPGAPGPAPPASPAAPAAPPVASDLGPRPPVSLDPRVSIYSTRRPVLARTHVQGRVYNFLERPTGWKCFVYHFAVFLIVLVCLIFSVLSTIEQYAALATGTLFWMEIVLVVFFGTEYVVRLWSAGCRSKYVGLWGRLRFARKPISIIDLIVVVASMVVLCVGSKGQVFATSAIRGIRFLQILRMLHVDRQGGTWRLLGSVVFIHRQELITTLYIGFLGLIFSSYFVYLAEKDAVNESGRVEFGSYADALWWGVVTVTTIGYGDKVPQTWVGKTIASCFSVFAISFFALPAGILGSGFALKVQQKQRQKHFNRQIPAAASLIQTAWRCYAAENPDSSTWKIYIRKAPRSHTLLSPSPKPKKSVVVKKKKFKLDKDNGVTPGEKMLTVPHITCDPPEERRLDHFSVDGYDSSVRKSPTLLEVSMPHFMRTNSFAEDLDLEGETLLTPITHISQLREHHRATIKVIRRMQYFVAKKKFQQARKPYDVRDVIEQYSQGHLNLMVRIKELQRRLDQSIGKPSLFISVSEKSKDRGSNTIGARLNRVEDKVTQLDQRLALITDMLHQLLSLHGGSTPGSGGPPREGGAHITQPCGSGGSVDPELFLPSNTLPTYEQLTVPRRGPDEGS
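System: CHO-K1 cells stably expressing KCNQ1 / Medium: assay buffer for compound exposure, DMSO matched across wells / Reagent: thallium- and potassium-containing depolarizing buffer / Compound: one concentration, matched DMSO / Incubation: 20 min compound pretreatment at room temperature / Measured by: kinetic FluxOR fluorescence, 10 s baseline plus 110 s post-stimulus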
KCNQ1 inh = human KCNQ1 channel inhibition | P51787 | CHO-K1 KCNQ1, FluxOR thallium flux fluorescence; active compounds read high | B-score at 10 µM | actives 1.3% (n = 310,000);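 active = compounds whose thallium flux B-score, printed positive for inhibition, exceeds three library SD while starting fluorescence stays within three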;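 also: channel opened by potassium depolarization with thallium stimulus after 20 min compound exposure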
hERG protect = hERG (human) protection from proarrhythmic block | Q12809 | CHO-hERG, FluxOR thallium flux, dofetilide IC70 present | activation (rescue from dofetilide block), less the hit threshold, % at 10 µM | actives 0.51% (n = 310,000) | AID 1511;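 active = activation above the mean of controls blocked by dofetilide plus 5 SD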;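 also: thallium influx through hERG after potassium depolarization seen as dye fluorescence rise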
Kir21 block = inhibitors of mouse Kir2.1 inward-rectifier potassium channel. P35561. HEK293-Kir2.1, FluxOR thallium flux fluorescence; active compounds read low. actives 0.85% (n = 310,000). B-score at 10 µM;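 active = fluorescence ratio B-score at or below minus 3 SD of library scores, with starting-brightness B-score within 2 SD, cut at about -4.2 in these data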;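 also: channel flux triggered by added potassium and thallium sulfate stimulus; B-score of peak minus minimum fluorescence over baseline after thallium stimulus; more negative B-score means stronger Kir2.1 block with less thallium influx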
KCNK9 inh conf = confirmation of human KCNK9 potassium channel inhibitors; shares compounds with KCNK9 block; HEK293 KCNK9 cells, FluxOR thallium flux fluorescence; inhibition, % at 10 µM; actives 43% (n = 4,900); AID 492992;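 active = thallium signal inhibited by more than 5 SD of the compound-free buffer control wells, on both duplicate plates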
Kir2-1 spec = mouse Kir2.1 off-target activity of KCNK9 modulators. actives 4% (n = 4,900). AID 492993. shares compounds with KCNK9 block. inhibition, % at 10 µM. Kir2.1 cells, FluxOR thallium flux fluorescence;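 active = thallium signal drop more than 5 SD beyond the mean of the no-compound control wells, seen in both duplicate plates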;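 also: signal is fluorescence rise after thallium addition divided by baseline fluorescence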
HEK293 Tl ctr = second counter-screen for KCNK9 modulators: effect in non-induced cells. actives 40% (n = 4,900). non-induced KCNK9-HEK293, FluxOR thallium flux. shares compounds with KCNK9 block. inhibition, % at 10 µM;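 active = thallium signal drop beyond 5 SD of the untreated control mean, on both duplicate plates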
A number is an active result; - = inactive; . = not tested or not shown.

SMILES	KCNK3 block	KCNK9 block	KCNQ1 act	KCNQ1 inh	hERG protect	Kir21 block	KCNK9 inh conf	Kir2-1 spec	HEK293 Tl ctr
CCOC(=O)C1CCN(C(=O)C(CC)c2ccccc2)CC1 (stereo not drawn)	-	-	-	-	-	-	.	.	.
CCC1SC2=NC(C)=C(C(=O)OCC(C)C)C(/C=C/c3ccccc3OC)N2C1=O (stereo not drawn)	-	-	-	-	-	-	32%	-	47%
COc1ccc2cc(C(=O)C3CCCN(C(=O)c4cccnc4)C3)ccc2c1 (stereo not drawn)	-	-	-	-	-	-	.	.	.
O=C(CSCc1c(F)cccc1Cl)Nc1ccccc1C(=O)N1CCOCC1	-	-	-	-	-	-	.	.	.
CCOC(=O)c1cnc2cc(F)c(F)cc2c1N1CCOCC1	-	-	-	-	-	-	.	.	.
CCOC(=O)Cc1c(C)nc2c(-c3ccccc3OC)c(C)nn2c1C	-	-	-	-	-	-	-	-	-
COc1ccccc1N=Nc1nc(-c2ccccc2)c(-c2ccccc2)[nH]1	-	-	-	-	-	-	.	.	.
COc1ccccc1C1c2ccc3ccccc3c2Oc2ncn(CCCO)c(=N)c21 (stereo not drawn)	-	-	-	-	-	-	.	.	.
Cc1nc(C(C)NC(=O)c2cc(COc3ccc(C)c(C)c3)on2)c(C)s1 (stereo not drawn)	-	-	-	-	-	-	-	-	-
CC(C)(C)[C@H]1C=C(C(=O)NCc2ccccc2)O[C@@H](OCCCCO)C1	-	-	-	-	-	-	-	-	-
CCN(CC)c1ccc(/C=C/C(=O)C2C(=O)C=C(C)OC2=O)cc1 (stereo not drawn)	-	-9.5	-	-	-	-	86%	101%	85%
CCC1Nc2ncnc(N3CCCCC3)c2N(Cc2ccc(Br)cc2)C1=O (stereo not drawn)	-	-11	-	-	-	-	58%	-	30%
O=[N+]([O-])c1ccc(-c2c(-c3ccccc3)ncc3cc(F)ccc23)cc1	-	.	.	.	.	.	.	.	.
CCCCCCCC[n+]1cccc2c3ccccc3ccc21	-	-14	-	9	-	-11	62%	86%	-
O=c1[nH]cnc2c1ncn2-c1ccc(Cl)cc1	-	.	.	.	.	.	.	.	.
O=C(CSc1ncc(C(F)(F)F)cc1Cl)N1CCN(S(=O)(=O)c2ccc3ccccc3c2)CC1	-	-	-	-	-	-	-	-	-
Clc1ccc(OCc2nnc3n2CCCCC3)c(Cl)c1	-	-	-	-	-	-	.	.	.
CN(Cc1cc(-c2ccccc2)on1)C(=O)c1cc(COc2c(F)cccc2F)on1	-	-13	-	-	-	-	66%	-	30%
COc1ccccc1C(=O)C1CCCN(C(=O)CCc2ccccn2)C1 (stereo not drawn)	-	-	-	-	-	-	.	.	.
Cc1ccc(C(=O)Nc2cc([N+](=O)[O-])ccc2C)cc1	-	-	-	-	-	-	.	.	.
Oc1cc(-c2ccccc2)c2ccccc2c1	-	-10.6	-	8	-	-4.64	49.0%	-	34.5%
O=C1C(NS(=O)(=O)c2cccs2)=C(N2CCN(Cc3ccccc3)CC2)C(=O)c2ccccc21	-	-	-	-	-	-	-	-	-
Cc1ccc(C2NC(c3ccc(C)cc3)C(C)C(=NO)C2C)cc1 (stereo not drawn)	-	-	-	-	-	-	-	-	-
N=c1n(CC(=O)c2ccc(Br)s2)c2ccccc2n1Cc1ccccc1	-	-10.4	-	-	-	-	51.5%	-	30.5%
Cc1cc(C(=O)OCC(=O)N2CCc3ccccc32)ccc1[N+](=O)[O-]	-	.	.	.	.	.	.	.	.
SMILES	KCNK3 block	KCNK9 block	KCNQ1 act	KCNQ1 inh	hERG protect	Kir21 block	KCNK9 inh conf	Kir2-1 spec	HEK293 Tl ctr
Cc1cc(C)n(-c2ccc(C(=O)Nc3cccc(S(=O)(=O)N(C)C)c3)cc2)n1	-	-	-	-	-	-	.	.	.
O=C(NN=C1CCCC1)c1cc(Cl)cc(Cl)c1O	-	-	-	-	-	-	.	.	.
CC(OC(=O)c1ccccc1Br)C(=O)Nc1nc(-c2cccc([N+](=O)[O-])c2)cs1 (stereo not drawn)	-	-	-	-	-	-	.	.	.
COc1ccccc1C(=O)NNC(=S)Nc1ccccc1	-	-	-	-	-	-	.	.	.
c1ccc(CCSc2nccn2-c2ccccc2)cc1	-	-	-	-	-	-	.	.	.
Cc1ccccc1-n1c(=O)c2ccccc2n2nnnc12	-	-	-	-	-	-	.	.	.
Cc1ccc(Nc2nc(-c3cccnc3)nc3ccccc23)cc1	-	-	-	-	-	-	.	.	.
COc1ccc(C(=O)CCc2ccccc2)c(O)c1	-	-	-	-	-	-	.	.	.
COc1ccc(-c2cc(C)nc3c(-c4ccccc4)cnn23)cc1	-	-9.5	-	-	-	-	58%	-	51%
CCOC(=O)Cc1ccc(NC(=O)c2cccc([N+](=O)[O-])c2)cc1	-	-	-	-	-	-	.	.	.
O=C(OCC(=O)N1CCc2ccccc21)c1c2c(nc3ccccc13)CCCCC2	-	-13	-	-	-	-	52%	-	34%
COc1nc2ccccc2nc1N1CCN(Cc2ccc3c(c2)OCO3)CC1	-	-	-	-	-	-	.	.	.
CC(C)(C)OC(=O)NCCCCCc1nnc(SCc2ccccc2F)o1	-	-	-	-	-	-	-	-	-
CCn1c2ccccc2c2cc(NC(=O)c3cccc(OC)c3OC)ccc21	-	-	-	-	-	-	.	.	.
Cc1cc(C)c2sc(NC(=O)C3=COCCO3)nc2c1	-	-	-	-	-	-	.	.	.
COc1ccc(CC(=O)n2nc(-c3ccccc3)nc2NCc2ccco2)cc1	-	-	-	-	-	-	.	.	.
C=CCc1ccc(OCCOc2cccc3ccc(C)nc23)c(OC)c1	-	-	-	-	-	-	-	-	-
CC1(C)C(=O)Nc2ccccc2N1C(=O)COC(=O)c1cccs1	-	.	.	.	.	.	.	.	.
